Experimental findings from ChEMBL document CHEMBL1140385, “Synthesis and antibacterial activity of 3-substituted-6-(3-ethyl-4-methylanilino)uracils” (J Med Chem, 2005) are described below.

As a reminder, the MIC is the smallest concentration in the dilution series that meets the test's criterion for growth inhibition. In general, AUC refers to concentration integrated over time. What is called Cmax is the maximum level reached in the sampled fluid or tissue. By Tmax is commonly meant the time at which the peak concentration occurs. A word on the half-life: it is the time in which the quantity being followed falls by half. Low readings indicate rapid decline, high ones slow decline. What is called Ki is the dissociation constant of the complex between target and ligand, obtained from inhibition or displacement.

Data set [1] concerns Staphylococcus aureus. Description: In vitro minimum inhibitory concentration against Staphylococcus aureus upon incubation at 37 degree C for 16 to 24 hr by dissolving in DMSO (1%). Type of data set: functional.
In data set [2] the test system is Enterococcus faecalis. The data set can be described thus: In vitro minimum inhibitory concentration against Enterococcus faecalis upon incubation at 37 degree C for 16 to 24 hr by dissolving in DMSO (1%). It is filed as functional. The method in brief:
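Log-phase E. faecalis was grown in brain-heart infusion broth and seeded at (3-7) × 10^5 CFU/mL. Duplicate 2-fold dilutions ran from 20 to 1.25 µg/mL, final 1% DMSO. After 16-24 h at 37 °C with shaking, OD600 was read.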

Data set [3] can be described thus: Area under the plasma concentration curve determined in mouse after intravenous administration at 20 mg/kg. Also on record: dose 20 mg/kg, route intravenous. The note with it: in vivo. Type of data set: ADME, organism-based. The method in brief: (§1)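 Male Swiss-Webster mice (20-24 g) got a 20 mg/kg tail-vein iv bolus, either in 30% aqueous HP-β-cyclodextrin or in PBS neutralized with KOH. Groups of three were bled by cardiac puncture under halothane before dosing and at 2, 5, 15, 30, 60 and 120 min. Heparinized plasma was MeCN-treated and run on C18 HPLC at 282 nm against a spiked-plasma standard curve.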

The nature of data set [4]: Area under the plasma concentration curve determined in mouse after subcutaneous administration at 400 mg/kg. It is filed as ADME, organism-based. Set-up: dose 400 mg/kg, route subcutaneous. The note with it: in vivo, sc. The method in brief: (§2)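 Male Swiss-Webster mice got single sc doses of 20 or 60 mg/kg in 30% aqueous HP-β-cyclodextrin, or 20, 200 or 400 mg/kg in KOH-neutralized PBS. Groups of three were bled by cardiac puncture before dosing and at 5, 15, 30, 60, 120 and 180 min, plus 360 min at 400 mg/kg. Plasma drug was measured by C18 reverse-phase HPLC at 282 nm against a spiked-plasma standard curve.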

Data set [5] concerns Staphylococcus aureus. Description: Effect on survival of staphylococcus aureus (Smith) ip-infected mice at a concentration 20 mg/kg. It is filed as functional. The method in brief:
(§3)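 Male pathogen-free Swiss-Webster mice (20-24 g), groups of five, infected ip with ca. 10⁸ CFU log-phase S. aureus Smith (grown 37 °C in LB, washed, in 0.5 mL LB). Single ip dose 15 min post-infection, in 10% DMSO/peanut oil or PBS. Survivors counted at 72 h post-infection.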

Data set [6] in a line: Maximum plasma concentration in mouse after peroral administration at 200 mg/kg. Type of data set: ADME, organism-based. Also on record: dose 200 mg/kg, route oral. As to conditions: po. The method in brief: (§4)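 A single 200 mg/kg gavage dose in KOH-neutralized PBS was given to male Swiss-Webster mice. Blood was taken by cardiac puncture under halothane before dosing and at 15, 30, 60, 120 and 180 min. Heparinized plasma was deproteinized with equal-volume MeCN and quantified by C18 HPLC (282 nm) against a standard curve from compound-spiked plasma.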

A short description of data set [7]: Maximum time taken to reach Cmax was determined in mouse after peroral administration at 200 mg/kg. The note with it: in vivo, po. It is filed as ADME, organism-based. Set-up: dose 200 mg/kg, route oral. The method in brief: as §4
For data set [8], the system named is Staphylococcus aureus. Description: Serum effect on MIC against Staphylococcus aureus (Smith) as ratio of MIC value in presence and absence of 50% fetal calf serum. Type of data set: functional. The method in brief:
(§5)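 Broth microdilution MIC was repeated with 50% fetal calf serum added to the growth medium (LB for S. aureus, brain-heart infusion broth for E. faecalis). The inoculum was (3-7) × 10^5 CFU/mL in 1% DMSO, incubated at 37 °C for 16-24 h, and read by OD600. The serum effect is the MIC with serum relative to the MIC without serum.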

Data set [9] relates to Enterococcus faecium. Description: In vitro minimum inhibitory concentration against Vancomycin resistant Enterococci faecium upon incubation at 37 degree C for 16 to 24 hr by dissolving in DMSO (1%). It is filed as functional. The method in brief:
(§6)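 Broth microdilution (modified NCCLS M7-A4). Enterococci grown to log phase in brain-heart infusion broth, seeded at (3-7) × 10⁵ CFU/mL. Compounds 2-fold diluted from DMSO stocks, 20 to 1.25 µg/mL, final 1% DMSO, in duplicate. Incubated 37 °C, 16-24 h, with shaking. OD600 read.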

Data set [10] in a line: Area under the plasma concentration curve determined in mouse after subcutaneous administration at 200 mg/kg. It is filed as ADME, organism-based. Set-up: dose 200 mg/kg, route subcutaneous. As to conditions: in vivo, sc. The method in brief: as §2
A short description of data set [11]: Area under the plasma concentration curve determined in mouse after subcutaneous administration at 20 mg/kg. As to conditions: in vivo, sc. It is filed as ADME, organism-based. Set-up: dose 20 mg/kg, route subcutaneous. The method in brief: as §2
The subject of data set [12] is Enterococcus faecalis. Description: Serum effect on MIC of compound was measured against Enterococcus faecalis as ratio of MIC value in presence and absence of 50% fetal calf serum. It is filed as functional. The method in brief: as §5
A short description of data set [13]: Half life in mouse after peroral administration at 200 mg/kg. The note with it: in vivo, po. It is filed as ADME, organism-based. Also on record: dose 200 mg/kg, route oral. The method in brief: as §4
The nature of data set [14]: Area under the plasma concentration curve determined in mouse after peroral administration at 200 mg/kg. It is filed as ADME, organism-based. As to conditions: in vivo, po. Also on record: dose 200 mg/kg, route oral. The method in brief:
as §4

Data set [15] deals with Staphylococcus aureus. Description: Effect on survival of staphylococcus aureus (Smith) ip-infected mice at a concentration 10 mg/kg. Type of data set: functional. The method in brief: as §3
Data set [16] deals with DNA polymerase III PolC-type (Bacillus subtilis (strain 168), UniProt P13267). The data set can be described thus: Inhibitory concentration against Bacillus subtilis DNA polymerase IIIC using [3H]dTMP 250 pM (30 degree C for 10 min). The method in brief:
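Homogeneous recombinant B. subtilis pol IIIC, 0.025-0.06 units, acted on activated calf thymus DNA with Mg2+, DTT, glycerol, dATP, dCTP, dTTP and [3H]dTTP, without dGTP. Compounds were serially diluted from DMSO. Reactions ran 10 min at 30 °C, were stopped with TCA-pyrophosphate, and the filter-collected precipitate was scintillation counted. Apparent Ki was read directly from this truncated assay; average standard deviation ±44%.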

In data set [17] the test system is Enterococcus faecium. The data set can be described thus: In vitro minimum inhibitory concentration against Enterococcus fecium upon incubation at 37 degree C for 16 to 24 hr by dissolving in DMSO (1%). It is filed as functional. The method in brief: as §6
Data set [18] has as its system Staphylococcus aureus. The data set can be described thus: In vitro minimum inhibitory concentration against Methicillin-resistant Staphylococcus aureus upon incubation at 37 degree C for 16 to 24 hr by dissolving in DMSO (1%). Type of data set: functional. The method in brief: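 Broth microdilution (modified NCCLS M7-A4). Staphylococci grown to log phase in Luria broth, seeded at (3-7) × 10⁵ CFU/mL. Compounds 2-fold diluted from DMSO stocks, 20 to 1.25 µg/mL, final 1% DMSO, in duplicate. Incubated 37 °C, 16-24 h, with shaking. OD600 read.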

Data set [19] relates to Staphylococcus aureus. The data set can be described thus: Effect on survival of staphylococcus aureus (Smith) ip-infected mice at 20 mg/kg. Type of data set: functional. The method in brief: as §3
Data set [20] in a line: Half life in mouse after intravenous administration at 20 mg/kg. It is filed as ADME, organism-based. Set-up: dose 20 mg/kg, route intravenous. As to conditions: in vivo. The method in brief: as §1
A short description of data set [21]: Maximum plasma concentration in mouse after subcutaneous administration at 20 mg/kg. It is filed as ADME, organism-based. Also on record: dose 20 mg/kg, route subcutaneous. The note with it: sc. The method in brief: as §2
Data set [22] can be described thus: Maximum time taken to reach Cmax was determined in mouse after subcutaneous administration at 20 mg/kg. Type of data set: ADME, organism-based. Also on record: dose 20 mg/kg, route subcutaneous. As to conditions: in vivo, sc. The method in brief:
as §2

Data set [23] relates to Staphylococcus aureus. The data set can be described thus: In vitro minimum inhibitory concentration against Staphylococcus aureus (Smith) upon incubation at 37 degree C for 16 to 24 hr by dissolving in DMSO (1%). It is filed as functional.
A short description of data set [24]: Maximum plasma concentration in mouse after subcutaneous administration at 60 mg/kg. Set-up: dose 60 mg/kg, route subcutaneous. The note with it: sc. It is filed as ADME, organism-based. The method in brief: as §2
A short description of data set [25]: Half life in mouse after subcutaneous administration at 20 mg/kg. The note with it: in vivo, sc. It is filed as ADME, organism-based. Also on record: dose 20 mg/kg, route subcutaneous. The method in brief:
as §2

The nature of data set [26]: Maximum plasma concentration in mouse after intravenous administration at 20 mg/kg. It is filed as ADME, organism-based. Also on record: dose 20 mg/kg, route intravenous. The method in brief: as §1
A short description of data set [27]: Area under the plasma concentration curve determined in mouse after subcutaneous administration at 60 mg/kg. Type of data set: ADME, organism-based. Set-up: dose 60 mg/kg, route subcutaneous. As to conditions: in vivo, sc. The method in brief:
as §2

Data set [28] can be described thus: Maximum time taken to reach Cmax was determined in mouse after subcutaneous administration at 60 mg/kg. It is filed as ADME, organism-based. Also on record: dose 60 mg/kg, route subcutaneous. The note with it: in vivo, sc. The method in brief:
as §2

≈ marks a conversion by molar mass, not a printed value.

Chain of DNA polymerase III PolC-type (P13267 whole entry, the tested form may be a part): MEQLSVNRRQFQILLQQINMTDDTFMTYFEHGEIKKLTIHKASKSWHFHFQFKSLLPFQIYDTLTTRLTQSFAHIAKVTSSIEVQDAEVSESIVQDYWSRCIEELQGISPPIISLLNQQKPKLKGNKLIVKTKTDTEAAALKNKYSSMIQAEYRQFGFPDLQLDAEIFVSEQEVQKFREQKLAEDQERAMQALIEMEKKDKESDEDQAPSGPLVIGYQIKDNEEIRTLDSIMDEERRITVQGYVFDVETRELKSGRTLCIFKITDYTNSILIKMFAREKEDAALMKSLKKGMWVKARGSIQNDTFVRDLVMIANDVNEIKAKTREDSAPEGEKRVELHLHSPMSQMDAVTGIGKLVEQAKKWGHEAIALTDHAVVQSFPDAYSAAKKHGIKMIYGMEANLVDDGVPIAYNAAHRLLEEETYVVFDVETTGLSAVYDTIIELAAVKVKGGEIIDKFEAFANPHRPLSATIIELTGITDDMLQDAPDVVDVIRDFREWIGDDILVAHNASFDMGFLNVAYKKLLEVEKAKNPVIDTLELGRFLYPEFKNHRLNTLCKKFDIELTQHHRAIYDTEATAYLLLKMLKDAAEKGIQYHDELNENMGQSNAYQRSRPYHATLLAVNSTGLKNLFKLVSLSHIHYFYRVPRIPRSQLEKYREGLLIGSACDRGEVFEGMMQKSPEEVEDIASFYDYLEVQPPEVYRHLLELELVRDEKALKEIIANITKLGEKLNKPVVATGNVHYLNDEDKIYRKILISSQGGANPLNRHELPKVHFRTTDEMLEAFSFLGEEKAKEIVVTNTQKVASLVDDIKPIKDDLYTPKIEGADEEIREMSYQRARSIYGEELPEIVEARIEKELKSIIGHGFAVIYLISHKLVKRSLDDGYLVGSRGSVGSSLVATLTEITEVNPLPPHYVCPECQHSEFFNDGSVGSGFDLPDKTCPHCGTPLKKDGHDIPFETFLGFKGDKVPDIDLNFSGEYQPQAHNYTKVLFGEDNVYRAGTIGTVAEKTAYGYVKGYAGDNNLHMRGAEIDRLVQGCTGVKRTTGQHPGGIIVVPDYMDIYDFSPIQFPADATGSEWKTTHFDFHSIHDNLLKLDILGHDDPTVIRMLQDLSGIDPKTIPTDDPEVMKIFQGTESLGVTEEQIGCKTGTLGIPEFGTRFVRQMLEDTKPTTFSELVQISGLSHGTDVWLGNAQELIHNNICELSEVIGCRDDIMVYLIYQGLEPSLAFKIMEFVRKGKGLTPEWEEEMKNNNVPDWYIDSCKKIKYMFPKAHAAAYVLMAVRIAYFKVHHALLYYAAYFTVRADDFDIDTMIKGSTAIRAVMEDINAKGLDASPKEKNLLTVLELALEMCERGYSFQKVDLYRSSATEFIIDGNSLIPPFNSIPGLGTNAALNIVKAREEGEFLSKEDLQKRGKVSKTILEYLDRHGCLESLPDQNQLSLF

For `CCc1cc(Nc2cc(=O)n(CCCCN3CCOCC3)c(=O)[nH]2)ccc1C.Cl`, the MIC in data set [1] came out at 10 µg/mL; in data set [2] it was 5 µg/mL; in data set [9], 5 µg/mL; in data set [17], 10 µg/mL; in data set [18], 10 µg/mL. Besides, the AUC in data set [3] came out at 3900 ng·h/mL; in data set [4], 50700 ng·h/mL; in data set [10] it was 26900 ng·h/mL; in data set [11], 6770 ng·h/mL; in data set [14], 15400 ng·h/mL. Also, the figures for the Activity in data set [5] and in data set [15] were 5 and 4, respectively. Further, in data set [6], the Cmax was determined as 7300 ng/mL. For the same molecule, the Tmax in [7] was 60 min. Further, the “MIC+/MIC-” value in data set [8] is on record as 1.7; in data set [12], 2. In data set [13], this molecule came in with a half-life of 111 min. In [16], this molecule returned a Ki of 0.052 µM.

Consider `CCc1cc(Nc2cc(=O)n(CCCCN3CCOCC3)c(=O)[nH]2)ccc1C`, for which the MIC was 10 µg/mL (≈ 25.9 µM) in data set [1]; 5 µg/mL (≈ 12.9 µM) in data set [2]; 5 µg/mL (≈ 12.9 µM) in [9]; 2.5 µg/mL (≈ 6.47 µM) in [17]; 10 µg/mL (≈ 25.9 µM) in [18]. Further, the “MIC+/MIC-” value in [8] was found to be 2.3; in data set [12], 3.2. Moreover, the values for the Activity in [15] and in [19] were 2 and 4, respectively.

As to `CCc1cc(Nc2cc(=O)n(CCCCO)c(=O)[nH]2)ccc1C`, the MIC in data set [2], in data set [9], in data set [23], in data set [17] and in [18] was 5 µg/mL (≈ 15.8 µM) in each case. For the same molecule, the AUC in data set [3] was 4800 ng·h/mL; in data set [11], 7780 ng·h/mL; in data set [27] it was 20200 ng·h/mL. Besides, the Activity in [5] is recorded as 5; in [15] it was 3. Moreover, the half-life in [20] was found to be 33 min; in data set [25] it was 29.3 min. For the same molecule, the figures for the Cmax in data set [21], in [24] and in [26] were 5100 ng/mL, 13000 ng/mL and 53000 ng/mL, respectively. In [8], the “MIC+/MIC-” value is 7.5. Also, the Tmax in [22] and in data set [28] was 15 min each time. Moreover, the affinity in [16], expressed as Ki, was 0.055 µM.
